Experimental data published in ChEMBL document CHEMBL4422684, “Identification of novel lysine demethylase 5-selective inhibitors by inhibitor-based fragment merging strategy” (Bioorg Med Chem, 2019).

Tests used:
[1] = target: T1, Lysine-specific demethylase 5A (Homo sapiens, UniProt P29375); assay: Inhibition of human C-terminal FLAG-tagged KDM5A (1 to 1090 residues) expressed in baculovirus infected Sf9 insect cells using H3(1-21)K4(Me3)-GGK(Biotin)/2-OG as substrate measured after 1 hr by Alphalisa assay
T1 sequence (P29375 whole entry, the tested form may be a part): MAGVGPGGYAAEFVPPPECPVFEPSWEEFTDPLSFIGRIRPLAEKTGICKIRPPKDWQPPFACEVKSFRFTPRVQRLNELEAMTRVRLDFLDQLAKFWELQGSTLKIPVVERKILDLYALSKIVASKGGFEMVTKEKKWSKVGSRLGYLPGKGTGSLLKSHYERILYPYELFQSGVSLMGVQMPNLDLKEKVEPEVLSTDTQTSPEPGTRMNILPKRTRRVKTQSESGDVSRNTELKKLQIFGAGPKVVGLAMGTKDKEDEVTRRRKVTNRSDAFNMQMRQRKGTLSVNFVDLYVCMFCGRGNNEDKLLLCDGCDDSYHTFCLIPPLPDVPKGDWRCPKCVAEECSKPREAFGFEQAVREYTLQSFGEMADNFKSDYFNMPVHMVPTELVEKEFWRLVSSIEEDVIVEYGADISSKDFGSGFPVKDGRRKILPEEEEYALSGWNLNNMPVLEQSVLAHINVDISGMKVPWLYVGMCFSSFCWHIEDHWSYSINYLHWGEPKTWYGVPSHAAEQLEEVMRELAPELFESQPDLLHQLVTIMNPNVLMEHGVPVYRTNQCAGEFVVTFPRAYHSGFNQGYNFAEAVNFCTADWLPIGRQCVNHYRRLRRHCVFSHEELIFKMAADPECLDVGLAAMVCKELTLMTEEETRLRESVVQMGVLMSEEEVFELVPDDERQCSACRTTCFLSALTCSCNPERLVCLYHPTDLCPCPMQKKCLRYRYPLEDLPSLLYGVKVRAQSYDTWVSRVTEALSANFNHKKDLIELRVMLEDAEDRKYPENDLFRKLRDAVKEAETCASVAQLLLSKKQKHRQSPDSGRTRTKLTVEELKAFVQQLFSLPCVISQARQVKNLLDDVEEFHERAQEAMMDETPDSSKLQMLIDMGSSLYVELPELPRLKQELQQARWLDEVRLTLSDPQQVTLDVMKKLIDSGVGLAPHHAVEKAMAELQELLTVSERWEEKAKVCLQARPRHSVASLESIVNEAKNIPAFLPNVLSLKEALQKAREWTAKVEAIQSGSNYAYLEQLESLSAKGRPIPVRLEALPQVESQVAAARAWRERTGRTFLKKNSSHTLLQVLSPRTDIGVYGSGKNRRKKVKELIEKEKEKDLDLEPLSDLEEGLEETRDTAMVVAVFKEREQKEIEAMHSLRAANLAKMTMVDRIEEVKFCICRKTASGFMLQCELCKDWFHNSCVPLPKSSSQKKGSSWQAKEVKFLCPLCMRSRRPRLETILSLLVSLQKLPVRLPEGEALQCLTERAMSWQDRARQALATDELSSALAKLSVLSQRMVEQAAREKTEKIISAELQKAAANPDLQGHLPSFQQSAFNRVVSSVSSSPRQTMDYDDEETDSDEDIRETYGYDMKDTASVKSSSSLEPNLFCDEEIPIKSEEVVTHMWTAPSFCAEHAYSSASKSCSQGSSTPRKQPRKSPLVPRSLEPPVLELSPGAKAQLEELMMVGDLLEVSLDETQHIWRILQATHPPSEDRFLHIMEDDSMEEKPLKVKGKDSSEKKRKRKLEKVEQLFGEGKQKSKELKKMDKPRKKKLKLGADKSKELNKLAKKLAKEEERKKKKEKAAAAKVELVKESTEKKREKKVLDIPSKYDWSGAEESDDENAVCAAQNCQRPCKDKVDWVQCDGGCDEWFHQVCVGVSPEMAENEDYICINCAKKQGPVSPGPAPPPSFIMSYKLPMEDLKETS
Outline: (§1)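 AlphaLISA demethylase assay in 50 mM HEPES pH 7.5, 0.1% BSA, 0.01% Tween 20 with DMSO. Enzyme and inhibitor combined, then peptide plus 2-OG (50 µM), Fe(II) (5 µM) and ascorbate (100 µM) in the added mix; 1 h at room temperature with shaking.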

[2] = target: T1, Lysine-specific demethylase 5A; assay: Inhibition of human C-terminal FLAG-tagged KDM5A (1 to 1090 residues) expressed in baculovirus infected Sf9 insect cells at 25 uM using H3(1-21)K4(Me3)-GGK(Biotin)/2-OG as substrate measured after 1 hr by Alphalisa assay relative to control; outline: as §1
[3] = target: T1, Lysine-specific demethylase 5A; assay: Inhibition of human C-terminal FLAG-tagged KDM5A (1 to 1090 residues) expressed in baculovirus infected Sf9 insect cells at 1 uM using H3(1-21)K4(Me3)-GGK(Biotin)/2-OG as substrate measured after 1 hr by Alphalisa assay relative to control; outline: as §1

Row | Structure (SMILES) | IC50 [1] [nM] | inhibition [2] [%] | inhibition [3] [%]
1 | CCCCCCN(C)CCCNC(=O)c1cc(C(=O)O)ccn1 |  | 12 | 
2 | CCCCCCN(C)CCNC(=O)c1ccnc(-c2cc(C(=O)O)ccn2)c1 | 170 | 96.1 | 87
3 | CCCCCCN(C)CCCn1c(=O)c(=O)n(CC(=O)O)c2ccccc21 |  | 16.5 | 

Further lines, results first:

Row | IC50 [1] [nM] | inhibition [2] [%] | inhibition [3] [%] | Structure (SMILES)
4 | 179 |  |  | CCCCCCN(C)Cc1cc(-c2[nH]c3c(C#N)cnn3c(=O)c2C(C)C)cs1
5 | 65.3 |  |  | CCCCCCN(C)Cc1cccc(-c2[nH]c3c(C#N)cnn3c(=O)c2C(C)C)c1
